Holding throughout (type): functional
Common to all, as to settings: read-out: IZ

For assay [1], the system named is Proteus mirabilis. Briefly: Antimicrobial activity against Proteus mirabilis at 100 ug/ml after 24 hrs by agar diffusion method. The gist of the method: (§1)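 Agar well diffusion: petri plates (9 cm) with about 9 ml nutrient agar, seeded with the test organism. Wells cut with a cork borer and loaded with test compound at 25, 50, 75 or 100 per ml; tetracycline as control. Incubated 37 °C for 24 h; average inhibition-zone diameter around wells measured (mm).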

The subject of assay [2] is Salmonella enterica subsp. enterica serovar Typhi str. CT18. The experiment in a line: Antimicrobial activity against Salmonella typhi at 50 ug/ml after 24 hrs by agar diffusion method. The gist of the method:
(§2)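 Agar well diffusion: about 9 ml nutrient agar in 9 cm Petri plates, seeded with the test organism. Wells cut with a cork borer and loaded with test compound at 25–100 per ml; tetracycline as control. Plates incubated 24 h at 37 °C. Read-out is the average diameter of the inhibition zone around each well, in mm.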

Assay [3] has the same test system. Briefly: Antimicrobial activity against Salmonella typhi at 25 ug/ml after 24 hrs by agar diffusion method. The procedure, abridged: as §2
Assay [4] has as its system Proteus mirabilis. The experiment in a line: Antimicrobial activity against Proteus mirabilis at 25 ug/ml after 24 hrs by agar diffusion method. The gist of the method: as §1
Assay [5] deals with Proteus vulgaris. Briefly: Antimicrobial activity against Proteus vulgaris at 100 ug/ml after 24 hrs by agar diffusion method. The procedure, abridged:
as §1

Assay [6] relates to Staphylococcus aureus. Briefly: Antimicrobial activity against Staphylococcus aureus at 75 ug/ml after 24 hrs by agar diffusion method. The gist of the method:
as §1

The subject of assay [7] is Staphylococcus aureus. The experiment in a line: Antimicrobial activity against Staphylococcus aureus at 50 ug/ml after 24 hrs by agar diffusion method. The gist of the method: as §1
In assay [8] the test system is Staphylococcus aureus. Briefly: Antimicrobial activity against Staphylococcus aureus at 100 ug/ml after 24 hrs by agar diffusion method. The gist of the method: as §1
In assay [9] the test system is Salmonella enterica subsp. enterica serovar Typhi str. CT18. The experiment in a line: Antimicrobial activity against Salmonella typhi at 100 ug/ml after 24 hrs by agar diffusion method. The procedure, abridged:
as §2

The test system of assay [10] is Staphylococcus aureus. Briefly: Antimicrobial activity against Staphylococcus aureus at 25 ug/ml after 24 hrs by agar diffusion method. The procedure, abridged:
as §1

Assay [11] relates to Proteus vulgaris. The experiment in a line: Antimicrobial activity against Proteus vulgaris at 25 ug/ml after 24 hrs by agar diffusion method. The gist of the method: as §1
Assay [12] relates to Proteus vulgaris. Briefly: Antimicrobial activity against Proteus vulgaris at 75 ug/ml after 24 hrs by agar diffusion method. The gist of the method: as §1
Assay [13] concerns Salmonella enterica subsp. enterica serovar Typhi str. CT18. The experiment in a line: Antimicrobial activity against Salmonella typhi at 75 ug/ml after 24 hrs by agar diffusion method. The procedure, abridged:
as §2

Assay [14] relates to Proteus mirabilis. Briefly: Antimicrobial activity against Proteus mirabilis at 75 ug/ml after 24 hrs by agar diffusion method. The gist of the method: as §1
The subject of assay [15] is Proteus mirabilis. Briefly: Antimicrobial activity against Proteus mirabilis at 50 ug/ml after 24 hrs by agar diffusion method. The gist of the method: as §1
In assay [16] the test system is Proteus vulgaris. The experiment in a line: Antimicrobial activity against Proteus vulgaris at 50 ug/ml after 24 hrs by agar diffusion method. The procedure, abridged: as §1

The structures appear in SMILES notation.

Consider `COc1ccc([C@@H]2CN(C)[C@@]3(C(=O)Nc4ccccc43)[C@]23CCc2c([nH]c4ccccc24)C3=O)cc1`, for which the zone of inhibition at 100 µg/mL in the assay on Proteus mirabilis [1] is 21 mm; in the assay with Proteus vulgaris [5] it was 20 mm; with Staphylococcus aureus [8] it was 20 mm; in [9] it was 21 mm. Besides, the zone of inhibition at 50 µg/mL worked out at 14 mm in assay [2], 14 mm in the assay on Staphylococcus aureus [7], 13 mm with Proteus mirabilis [15] and 13 mm in the assay on Proteus vulgaris [16]. Also, the zone of inhibition at 25 µg/mL in assay [3] amounted to 12 mm; in the assay with Proteus mirabilis [4], 9 mm; with Staphylococcus aureus [10], 12 mm; in the assay with Proteus vulgaris [11], 11 mm. Moreover, the zone of inhibition at 75 µg/mL in the assay on Staphylococcus aureus [6] was 17 mm; with Proteus vulgaris [12], 18 mm; in assay [13], 18 mm; in the assay with Proteus mirabilis [14], 16 mm.
On to `CN1C[C@@H](c2ccc(Cl)cc2)[C@@]2(CCc3c([nH]c4ccccc34)C2=O)[C@]12C(=O)c1cccc3cccc2c13`, for which the zone of inhibition at 100 µg/mL was 36 mm in the assay on Proteus mirabilis [1], greater than 40 mm with Proteus vulgaris [5], 34 mm in the assay with Staphylococcus aureus [8] and 31 mm in assay [9]. Further, the zone of inhibition at 50 µg/mL in assay [2] amounted to 16 mm; with Staphylococcus aureus [7], 18 mm; with Proteus mirabilis [15], 16 mm; in the assay with Proteus vulgaris [16] it was 18 mm. The zone of inhibition at 25 µg/mL in assay [3] was 13 mm; with Proteus mirabilis [4], 12 mm; in the assay on Staphylococcus aureus [10], 14 mm; in the assay on Proteus vulgaris [11], 19 mm. The zone of inhibition at 75 µg/mL was found to be 22 mm with Staphylococcus aureus [6], 24 mm in the assay on Proteus vulgaris [12], 21 mm in assay [13] and 24 mm with Proteus mirabilis [14].
For `CN1C[C@@H](c2ccc([N+](=O)[O-])cc2)[C@@]2(CCc3c([nH]c4ccccc34)C2=O)[C@]12C(=O)c1cccc3cccc2c13`, the zone of inhibition at 100 µg/mL was 21 mm with Proteus mirabilis [1], greater than 40 mm in the assay with Proteus vulgaris [5], 31 mm with Staphylococcus aureus [8] and 25 mm in [9]. The zone of inhibition at 50 µg/mL in [2] amounted to 14 mm; in the assay with Staphylococcus aureus [7], 16 mm; with Proteus mirabilis [15] it was 13 mm; in the assay with Proteus vulgaris [16], 22 mm. The zone of inhibition at 25 µg/mL in [3] came out at 11 mm; with Proteus mirabilis [4], 9 mm; in the assay on Staphylococcus aureus [10], 9 mm; in the assay on Proteus vulgaris [11], 13 mm. For the same compound, the zone of inhibition at 75 µg/mL in the assay with Staphylococcus aureus [6] is 21 mm; in the assay with Proteus vulgaris [12], 27 mm; in [13], 18 mm; in the assay with Proteus mirabilis [14] it was 17 mm.
Turning to `Cc1ccc([C@@H]2CN(C)[C@@]3(C(=O)Nc4ccccc43)[C@]23CCc2c([nH]c4ccccc24)C3=O)cc1`, the zone of inhibition at 100 µg/mL in the assay on Proteus mirabilis [1] amounted to 18 mm; with Proteus vulgaris [5] it was 21 mm; in the assay on Staphylococcus aureus [8], 20 mm; in assay [9], 16 mm. The zone of inhibition at 50 µg/mL turned out to be 12 mm in assay [2], 13 mm with Staphylococcus aureus [7], 14 mm in the assay with Proteus mirabilis [15] and 16 mm in the assay with Proteus vulgaris [16]. Moreover, the zone of inhibition at 25 µg/mL in assay [3] came out at 9 mm; in the assay on Proteus mirabilis [4], 11 mm; with Staphylococcus aureus [10], 9 mm; in the assay with Proteus vulgaris [11], 12 mm. Further, the zone of inhibition at 75 µg/mL was 16 mm in the assay on Staphylococcus aureus [6], 18 mm in the assay with Proteus vulgaris [12], 14 mm in assay [13] and 16 mm in the assay with Proteus mirabilis [14].
Consider `CN1C[C@@H](c2ccccc2)[C@@]2(CCc3c([nH]c4ccccc34)C2=O)[C@]12C(=O)Nc1ccccc12`, for which the zone of inhibition at 100 µg/mL came out at 16 mm with Proteus mirabilis [1], 26 mm in the assay on Proteus vulgaris [5], 18 mm in the assay with Staphylococcus aureus [8] and 18 mm in assay [9]. For the same compound, the zone of inhibition at 50 µg/mL in [2] was 11 mm; in the assay on Staphylococcus aureus [7], 13 mm; in the assay with Proteus mirabilis [15], 12 mm; in the assay with Proteus vulgaris [16], 16 mm. Further, the zone of inhibition at 25 µg/mL stood at 9 mm in assay [3], 9 mm with Proteus mirabilis [4], 11 mm in the assay on Staphylococcus aureus [10] and 12 mm in the assay on Proteus vulgaris [11]. In addition, the zone of inhibition at 75 µg/mL in the assay with Staphylococcus aureus [6] stood at 16 mm; with Proteus vulgaris [12], 20 mm; in assay [13], 13 mm; in the assay on Proteus mirabilis [14] it was 14 mm.
As for `CN1C[C@@H](c2ccc(Cl)cc2)[C@@]2(CCc3c([nH]c4ccccc34)C2=O)[C@]12C(=O)Nc1ccccc12`, the zone of inhibition at 100 µg/mL was found to be 22 mm in the assay on Proteus mirabilis [1], 26 mm with Proteus vulgaris [5], 21 mm in the assay on Staphylococcus aureus [8] and 18 mm in assay [9]. Moreover, the zone of inhibition at 50 µg/mL in [2] amounted to 15 mm; with Staphylococcus aureus [7], 14 mm; with Proteus mirabilis [15], 15 mm; in the assay with Proteus vulgaris [16], 18 mm. Besides, the zone of inhibition at 25 µg/mL in assay [3] was determined as 11 mm; in the assay on Proteus mirabilis [4], 13 mm; with Staphylococcus aureus [10], 9 mm; in the assay on Proteus vulgaris [11] it was 9 mm. Besides, the zone of inhibition at 75 µg/mL in the assay with Staphylococcus aureus [6] amounted to 18 mm; in the assay on Proteus vulgaris [12], 24 mm; in assay [13], 17 mm; in the assay on Proteus mirabilis [14] it was 18 mm.
As to `CN1C[C@@H](c2ccc(Br)cc2)[C@@]2(CCc3c([nH]c4ccccc34)C2=O)[C@]12C(=O)c1cccc3cccc2c13`, the zone of inhibition at 100 µg/mL with Proteus mirabilis [1] was 22 mm; with Proteus vulgaris [5] it was 22 mm; in the assay with Staphylococcus aureus [8], 22 mm; in assay [9], 30 mm. The zone of inhibition at 50 µg/mL in assay [2] worked out at 14 mm; in the assay with Staphylococcus aureus [7] it was 14 mm; with Proteus mirabilis [15], 15 mm; in the assay with Proteus vulgaris [16] it was 16 mm. The zone of inhibition at 25 µg/mL was determined as 9 mm in assay [3], 13 mm with Proteus mirabilis [4], 11 mm in the assay on Staphylococcus aureus [10] and 12 mm with Proteus vulgaris [11]. Also, the zone of inhibition at 75 µg/mL with Staphylococcus aureus [6] is 18 mm; in the assay with Proteus vulgaris [12], 20 mm; in assay [13], 21 mm; in the assay with Proteus mirabilis [14], 18 mm.
`COc1ccc([C@@H]2CN(C)[C@@]3(C(=O)c4cccc5cccc3c45)[C@]23CCc2c([nH]c4ccccc24)C3=O)cc1`: the zone of inhibition at 100 µg/mL with Proteus mirabilis [1] was found to be 22 mm; in the assay on Proteus vulgaris [5], 17 mm; in the assay with Staphylococcus aureus [8] it was 30 mm; in assay [9] it was 26 mm. Also, the zone of inhibition at 50 µg/mL in [2] came to 15 mm; in the assay with Staphylococcus aureus [7], 16 mm; in the assay on Proteus mirabilis [15], 16 mm; in the assay with Proteus vulgaris [16], 12 mm. Also, the zone of inhibition at 25 µg/mL amounted to 13 mm in [3], 14 mm with Proteus mirabilis [4], 9 mm in the assay with Staphylococcus aureus [10] and 9 mm in the assay with Proteus vulgaris [11]. Moreover, the zone of inhibition at 75 µg/mL in the assay with Staphylococcus aureus [6] came to 21 mm; with Proteus vulgaris [12] it was 13 mm; in [13] it was 18 mm; with Proteus mirabilis [14], 20 mm.
Regarding `CN(C)[C@@H]1C(O)=C(C(N)=O)C(=O)[C@@]2(O)C(O)=C3C(=O)c4c(O)cccc4[C@@](C)(O)[C@H]3C[C@@H]12` [TETRACYCLINE], the zone of inhibition at 100 µg/mL (in the assay on Proteus mirabilis [1]; with Proteus vulgaris [5]; in the assay on Staphylococcus aureus [8]; in [9]) was greater than 40 mm each time. The zone of inhibition at 50 µg/mL turned out to be 22 mm in assay [2], 24 mm in the assay on Staphylococcus aureus [7], 24 mm with Proteus mirabilis [15] and 24 mm in the assay with Proteus vulgaris [16]. Besides, the zone of inhibition at 25 µg/mL in [3] came to 18 mm; in the assay with Proteus mirabilis [4] it was 18 mm; in the assay on Staphylococcus aureus [10], 22 mm; in the assay with Proteus vulgaris [11], 18 mm. The zone of inhibition at 75 µg/mL (with Staphylococcus aureus [6]; with Proteus vulgaris [12]; in assay [13]; with Proteus mirabilis [14]) was 28 mm throughout.
